# Test results: ChEMBL document CHEMBL2407075, “Sulphonamido-quinoxalines: search for anticancer agent” (Eur J Med Chem, 2013)
# Experiments:
# Assay type in all cases: functional
# ACHN = test: Growth inhibition of human ACHN cells assessed as cell growth at 10^-4 M after 48 hrs by sulforhodamine B assay; conditions: read-out: Activity
# Method in brief: (§1)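 Five-dose NCI-60 run (0.01, 0.1, 1, 10 and 100 µM, as 10-fold dilutions from a DMSO stock made at 400× the top final level). Cells were grown in RPMI 1640 with 5% FBS and 2 mM glutamine and plated for 24 h. They were then exposed for 48 h at 37 °C and 5% CO2. TCA fixation was followed by SRB staining with A515 read-out. Percent growth was taken relative to time-zero and control plates.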
# 786-0 = test: Growth inhibition of human 786-0 cells assessed as cell growth at 10^-4 M after 48 hrs by sulforhodamine B assay; conditions: 786-0, 48 h, read-out: Activity; method in brief: as §1
# [1] = Growth inhibition of human HCC2998 cells assessed as cell growth at 10^-4 M after 48 hrs by sulforhodamine B assay; conditions: HCC 2998, 48 h, read-out: Activity
# Method in brief: (§2)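 Five-dose screen at NCI. Cells in RPMI 1640 with 5% FBS and 2 mM L-glutamine, seeded at 5000–40,000 cells/well and grown 24 h at 37 °C, 5% CO2 before dosing, with time-zero plates TCA-fixed. Drug diluted from DMSO stock to 0.01, 0.1, 1, 10 and 100 µM final, 48 h. Cells fixed with cold TCA (10% final), stained with 0.4% SRB and read at 515 nm. Percent growth from Tz, control and test absorbances; GI50, TGI and LC50 from dose-response curves.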
# COLO 205 = test: Growth inhibition of human COLO205 cells assessed as cell growth at 10^-4 M after 48 hrs by sulforhodamine B assay; conditions: COLO 205, 48 h, read-out: Activity; method in brief: as §1
# [2] = Growth inhibition of human EKVX cells assessed as cell growth at 10^-4 M after 48 hrs by sulforhodamine B assay; conditions: read-out: Activity; method in brief: as §1
# PC-3 = test: Growth inhibition of human PC3 cells assessed as cell growth at 10^-5 M after 48 hrs by sulforhodamine B assay; conditions: PC-3, 48 h, read-out: Activity
# SN12C = test: Growth inhibition of human SN12C cells assessed as cell growth at 10^-5 M after 48 hrs by sulforhodamine B assay; conditions: read-out: Activity
# TK-10 [3] = test: Growth inhibition of human TK10 cells assessed as cell growth at 10^-5 M after 48 hrs by sulforhodamine B assay; conditions: TK-10, 48 h, read-out: Activity
# A498 = test: Growth inhibition of human A498 cells assessed as cell growth at 10^-5 M after 48 hrs by sulforhodamine B assay; conditions: A498, 48 h, read-out: Activity; method in brief: as §1
# SK-OV-3 [4] = test: Growth inhibition of human SKOV3 cells assessed as cell growth at 10^-5 M after 48 hrs by sulforhodamine B assay; conditions: SK-OV-3, 48 h, read-out: Activity
# Malme-3M [5] = test: Growth inhibition of human MALME-3M cells assessed as cell growth at 10^-5 M after 48 hrs by sulforhodamine B assay; conditions: read-out: Activity
# HCT-116 [6] = test: Growth inhibition of human HCT116 cells assessed as cell growth at 10^-5 M after 48 hrs by sulforhodamine B assay; conditions: HCT-116, 48 h, read-out: Activity; method in brief: as §2
# [7] = Growth inhibition of human HCC2998 cells assessed as cell growth at 10^-5 M after 48 hrs by sulforhodamine B assay; conditions: HCC 2998, 48 h, read-out: Activity; method in brief: as §2
# A549 = test: Growth inhibition of human A549/ATCC cells assessed as cell growth at 10^-5 M after 48 hrs by sulforhodamine B assay; conditions: A549, 48 h, read-out: Activity; method in brief: as §1
# MDA-MB-231 = test: Growth inhibition of human MDA-MB-231 cells assessed as cell growth at 10^-6 M after 48 hrs by sulforhodamine B assay; conditions: MDA-MB-231, 48 h, read-out: Activity
# UACC-257 = test: Growth inhibition of human UACC257 cells assessed as cell growth at 10^-6 M after 48 hrs by sulforhodamine B assay; conditions: UACC-257, 48 h, read-out: Activity
# Malme-3M [8] = test: Growth inhibition of human MALME-3M cells assessed as cell growth at 10^-6 M after 48 hrs by sulforhodamine B assay; conditions: read-out: Activity
# [9] = Growth inhibition of human EKVX cells assessed as cell growth at 10^-6 M after 48 hrs by sulforhodamine B assay; conditions: read-out: Activity; method in brief: as §2
# RPMI-8226 = test: Growth inhibition of human RPMI8226 cells assessed as cell growth at 10^-6 M after 48 hrs by sulforhodamine B assay; conditions: RPMI-8226, 48 h, read-out: Activity
# T47D = test: Growth inhibition of human T47D cells assessed as cell growth at 10^-7 M after 48 hrs by sulforhodamine B assay; conditions: read-out: Activity
# TK-10 [10] = test: Growth inhibition of human TK10 cells assessed as cell growth at 10^-7 M after 48 hrs by sulforhodamine B assay; conditions: TK-10, 48 h, read-out: Activity
# SNB-75 = test: Growth inhibition of human SNB75 cells assessed as cell growth at 10^-7 M after 48 hrs by sulforhodamine B assay; conditions: SNB-75, 48 h, read-out: Activity
# SW-620 = test: Growth inhibition of human SW620 cells assessed as cell growth at 10^-7 M after 48 hrs by sulforhodamine B assay; conditions: SW-620, 48 h, read-out: Activity
# MOLT-4 = test: Growth inhibition of human MOLT4 cells assessed as cell growth at 10^-7 M after 48 hrs by sulforhodamine B assay; conditions: MOLT-4, 48 h, read-out: Activity
# UO-31 = test: Growth inhibition of human UO31 cells assessed as cell growth at 10^-8 M after 48 hrs by sulforhodamine B assay; conditions: UO-31, 48 h, read-out: Activity
# SK-OV-3 [11] = test: Growth inhibition of human SKOV3 cells assessed as cell growth at 10^-8 M after 48 hrs by sulforhodamine B assay; conditions: SK-OV-3, 48 h, read-out: Activity
# LOX IMVI = test: Growth inhibition of human LOXIMVI cells assessed as cell growth at 10^-8 M after 48 hrs by sulforhodamine B assay; conditions: read-out: Activity
# HOP-92 = test: Growth inhibition of human HOP92 cells assessed as cell growth at 10^-8 M after 48 hrs by sulforhodamine B assay; conditions: HOP-92, 48 h, read-out: Activity; method in brief: as §2
# CAKI-1 = test: Growth inhibition of human CAKI-1 cells after 48 hrs by sulforhodamine B assay; conditions: CAKI-1, 48 h, read-out: LC50 (the source's name)
# Method in brief: (§3)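 Adherent cells in RPMI 1640 with 5% FBS and 2 mM L-glutamine were plated at 5000–40,000 cells/well and grown 24 h. Five concentrations (0.01–100 µM, DMSO stock) were added for 48 h at 37 °C. Cells were fixed with cold TCA (10% final) and stained with SRB, read at 515 nm. GI50 came from log concentration–growth curves against time-zero and control plates.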
# MDA-MB-435 = test: Growth inhibition of human MDA-MB-435 cells after 48 hrs by sulforhodamine B assay; conditions: MDA-MB-435, 48 h, read-out: LC50 (the source's name); method in brief: as §3
# HCT-116 [12] = test: Growth inhibition of human HCT116 cells after 48 hrs by sulforhodamine B assay; conditions: HCT-116, 48 h; for CC50: read-out: LC50 (the source's name); method in brief: as §2
SMILES,growth at 100 µM (ACHN) [%],growth at 100 µM (786-0) [%],growth at 100 µM [1] [%],growth at 100 µM (COLO 205) [%],growth at 100 µM [2] [%],growth at 10 µM (PC-3) [%],growth at 10 µM (SN12C) [%],growth at 10 µM (TK-10 [3]) [%],growth at 10 µM (A498) [%],growth at 10 µM (SK-OV-3 [4]) [%],growth at 10 µM (Malme-3M [5]) [%],growth at 10 µM (HCT-116 [6]) [%],growth at 10 µM [7] [%],growth at 10 µM (A549) [%],growth at 1 µM (MDA-MB-231) [%],growth at 1 µM (UACC-257) [%],growth at 1 µM (Malme-3M [8]) [%],growth at 1 µM [9] [%],growth at 1 µM (RPMI-8226) [%],growth at 0.1 µM (T47D) [%],other results
O=S(=O)(Nc1ccccn1)c1ccc2nc(-c3ccccc3)c(-c3ccccc3)nc2c1,62,50,64,57,50,-12,26,4,-8,11,-40,1,-14,9,89,81,115,89,55,85,growth at 0.1 µM (TK-10 [10]): 99%; growth at 0.1 µM (SNB-75): 90%; growth at 0.1 µM (SW-620): 102%; growth at 0.1 µM (MOLT-4): 95%; growth at 0.01 µM (UO-31): 88%; growth at 0.01 µM (SK-OV-3 [11]): 97%; growth at 0.01 µM (LOX IMVI): 97%; growth at 0.01 µM (HOP-92): 94%; CC50 (CAKI-1): > 100 µM; CC50 (MDA-MB-435): > 100 µM; GI50 (HCT-116 [12]): 2.17 µM; TGI (HCT-116 [12]): > 100 µM; CC50 (HCT-116 [12]): > 100 µM
O=S(=O)(Nc1ccc(Cl)cc1)c1ccc2nc(-c3ccccc3)c(-c3ccccc3)nc2c1,76,75,85,73,65,-12,21,9,-5,14,-43,1,2,5,83,84,103,91,68,90,growth at 0.1 µM (TK-10 [10]): 99%; growth at 0.1 µM (SNB-75): 68%; growth at 0.1 µM (SW-620): 91%; growth at 0.1 µM (MOLT-4): 94%; growth at 0.01 µM (UO-31): 87%; growth at 0.01 µM (SK-OV-3 [11]): 95%; growth at 0.01 µM (LOX IMVI): 99%; growth at 0.01 µM (HOP-92): 96%; CC50 (CAKI-1): > 100 µM; CC50 (MDA-MB-435): > 100 µM; TGI (HCT-116 [12]): > 100 µM; CC50 (HCT-116 [12]): > 100 µM
